Source: PubChem BioAssay (several laboratories)
Compounds with a hit are over-represented: about 7.2% of the library has one in this group of screens.
PostGolgi yeast – growth inhibition of a yeast mutant, post-Golgi transport screen; post-Golgi transport phenotypic cell assay; inhibition, % at 10 µM; AID 739; 98,000 tested, 0.9% active;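 also: yeast cells grown in 1536-well plates; yeast grown about 18 h at 30C before absorbance read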
PLAP act – human PLAP activation; purified PLAP enzyme, luminescent substrate read-out; hits give high values; P05187; 96,000 tested, 1.2% active; activation fold at 20 µM; in the data active = activation fold above about 2
Target sequence (P05187 whole entry, looked up): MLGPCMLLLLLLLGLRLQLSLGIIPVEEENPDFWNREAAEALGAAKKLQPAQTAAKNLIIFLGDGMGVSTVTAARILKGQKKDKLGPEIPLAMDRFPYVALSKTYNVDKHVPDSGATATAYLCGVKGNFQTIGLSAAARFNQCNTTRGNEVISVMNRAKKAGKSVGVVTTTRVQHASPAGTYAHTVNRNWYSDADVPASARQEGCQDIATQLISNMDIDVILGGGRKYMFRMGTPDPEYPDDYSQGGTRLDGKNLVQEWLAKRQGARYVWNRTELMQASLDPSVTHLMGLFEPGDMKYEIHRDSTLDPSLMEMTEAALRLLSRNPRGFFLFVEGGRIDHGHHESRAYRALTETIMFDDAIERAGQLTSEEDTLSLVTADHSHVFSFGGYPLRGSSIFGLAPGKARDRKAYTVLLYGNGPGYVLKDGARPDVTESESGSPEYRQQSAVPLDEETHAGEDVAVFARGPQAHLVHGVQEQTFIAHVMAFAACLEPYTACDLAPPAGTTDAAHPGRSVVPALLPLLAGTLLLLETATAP
E coli WT exp – E. coli BW25113 growth inhibition, expanded screen; 98,000 tested, 0.15% active; OD600 absorbance; growth inhibition, % at 100 µM;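 active = growth inhibition above about 50% at one test dose, limit read from the data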;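 also: growth measured after 20 h incubation at 37 °C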
PostGolgi ctrl – inhibits growth of the yeast control strain. efflux-deficient yeast background strain, growth absorbance A615, 16 h. inhibition, % at 10 µM. 98,000 tested, 5% active
tolC growth inh – blocks growth of E. coli BW25113 tolC mutant; AID 573; OD615; 65,000 tested, 2.2% active; growth inhibition, % at 10 µM (by protocol);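 active = growth inhibition at or above a cutoff equal to the mean over every tested compound plus 3 SD, cut at about 60% in these data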;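 also: growth measured after 20 h incubation at 37 °C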
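Test system – E. coli BW25113 ΔtolC::kan, tolC deletion mutant strain · Detection – OD at 615 nm · Buffer or medium – LB with kanamycin 50 µg/mL · Times – 20 h compound exposure of bacteria at 37 °C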
* hit, by the source's call; nt = no result given. Rule as the data show it, unless noted: active = inhibition above about 30%; inactive = the rest.

SMILES	PostGolgi yeast	PLAP act	E coli WT exp	PostGolgi ctrl	tolC growth inh
CCOc1ccc(C(=O)N2CCN(c3cccc(C)c3C)CC2)cc1	17.4	1.1	4.0	18.8	81.5*
Cc1ccccc1C(=O)NNC(=S)NC(=O)COc1ccccc1	19.1	2.4*	32.0	24.6	nt
CC12CC3CC(C)(C1)CC(C(=O)NC(=S)N1CCOCC1)(C3)C2	-0.5	1	11.0	1.1	nt
COc1ccc(CCNc2nc(-c3ccco3)cc(C(F)(F)F)n2)cc1OC	-8.0	1	1.0	1.8	4.2
Cc1ccccc1OCC(=O)NNC(=O)c1ccc(-c2ccccc2)cc1	2.2	1.1	-3.0	-2.5	nt
CCC1CCCCN1c1nc2c(c(=O)n(C)c(=O)n2C)n1CCSc1nc2ccccc2o1 (stereo not drawn)	nt	nt	nt	nt	9.8
Oc1ccc(/C=C/c2nc(-c3ccccc3O)n(-c3ccccc3)n2)cc1	6.6	1	-3.0	38.0*	nt
N#Cc1nc(COc2cccc(Cl)c2)oc1NCc1ccco1	24.7	1	4.0	33.5*	46.0
COc1cccc(N2CC(C(=O)Nc3ccc(C(=O)OC(C)C)cc3)CC2=O)c1 (stereo not drawn)	3.0	1.1	-8.0	11.8	61.7*
CCOC(=O)C1CCN(C(=S)Nc2cc(OC)c(OC)cc2C(=O)OC)CC1	4.2	1.8	-1.0	0.9	nt
CC(C)(C)C(=O)NCCCc1nc2ccccc2n1CCCOc1ccc(Cl)cc1	-0.7	1.5	-4.0	27.8	nt
CS(=O)(=O)N(Cc1ccccc1)c1ccc(C(=O)N2CCc3ccccc3C2)cc1	15.3	1	1.0	-0.4	nt
O=C(c1cc(Cl)ccc1Cl)N1CCOCC1	1.0	1.1	4.0	11.7	-1.9
CCOc1ccc(NC(=O)C(C)Oc2ccccc2C(=O)Nc2cccc(Cl)c2Cl)cc1 (stereo not drawn)	-6.1	1.1	-13.0	-6.4	nt
Cc1ccc(NC(=O)COC(=O)c2ccc3c(c2)NC(=O)C2CCCN32)cc1C (stereo not drawn)	11.0	1.6	-4.0	-1.8	35.3
CSCCC(/C(O)=C(\C#N)c1nc2ccccc2[nH]1)N1C(=O)c2ccccc2C1=O (stereo not drawn)	2.4	2*	-16.0	15.0	11.6
COc1ccc(CNC(=O)CCCCCn2c(SCC#N)nc3cc4c(cc3c2=O)OCO4)cc1	-4.0	2.1*	-2.0	-2.5	-3.1
O=C(c1cc(-c2ccc(Cl)cc2)n(-c2ccc(Cl)c(Cl)c2)n1)N1CCOCC1	-8.7	1.4	-9.0	40.4*	nt
O=C(c1ccc(Br)cc1)c1cc(-c2ccccn2)c(N2CCOCC2)s1	-4.0	1	2.0	42.7*	nt
COC(=O)/C(=C1/Oc2cc(C)oc(=O)c2S1)C(F)(F)F	4.9	nt	6.0	78.1*	1.7
Cc1cc(C)n(-c2nc3ccccc3nc2N2CCC(C)CC2)n1	1.5	1.3	8.0	27.8	nt
Cc1ccc(NC(=O)CSCCc2ccccn2)nc1	1.1	1.1	15.0	3.5	nt
CCOC(=O)c1cc(-c2ccc(N)cc2)sc1N	5.7	0.8	4.0	6.1	24.4
COc1cc(/C=N/Nc2nc3ccccc3o2)cc(OC)c1O	11.7	2.3*	7.0	-0.8	nt
Cc1ccc(S(=O)(=O)N2CCC(C(=O)NCc3ccncc3)CC2)cc1	-13.0	1.1	5.0	8.4	nt
SMILES	PostGolgi yeast	PLAP act	E coli WT exp	PostGolgi ctrl	tolC growth inh
CN(Cc1ccccc1)c1nc(N)c([N+](=O)[O-])c(Nc2cccc(F)c2)n1	21.8	0.9	-6.0	26.6	nt
Cn1c2ccccc2c2ncn(CCC3=CCCCC3)c(=O)c21	-4.0	0.9	-1.0	34.0*	21.7
COc1cccc(-c2csc(N3CCN(CC(=O)Nc4ccc5c(c4)OCO5)CC3)n2)c1	9.6	1	-16.0	7.4	29.5
C=CCn1c(CCCNC(=O)C(C)(C)C)nc2ccccc21	1.6	1.2	-4.0	30.3*	-0.5
COc1ccc(C2C3=C(CCCC3=O)Nc3nc(-c4cc(OC)c(OC)c(OC)c4)nn32)cc1OC (stereo not drawn)	32.6*	1.5	7.0	1.1	4.4
C/C(=N\S(=O)(=O)c1ccc(C)cc1)N1CCN(S(=O)(=O)c2ccccc2)C1	1.6	1.2	3.0	31.5*	-4.0
FC(F)(F)c1cc(-c2ccco2)nc(NCc2ccccc2)n1	1.9	1.2	3.0	19.2	18.9
CC(C)N=c1scc(-c2ccco2)n1/N=C/c1ccc(O)c(O)c1	2.9	nt	12.0	55.5*	nt
COc1ccc(N2CCN(c3ncnc4c3[nH]c3ccccc34)CC2)cc1	1.0	1	-2.0	13.4	nt
Cc1ccccc1NC(=S)NC1CC2CCC(C1)N2Cc1ccco1 (stereo not drawn)	-0.3	1.1	-5.0	5.5	nt
CCc1cc2c3c(c(=O)oc2cc1O)CCCC3	7.3	1	2.0	27.4	60.6*
